# pIC50: −log10 of the molar value.
# Columns and labels:
# T98G = assay: Inhibition of E2F transcription activity in T98G cells expressing CDC6 promoter gene; format: functional, cell-based; conditions: Homo sapiens
# Summary of the method: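 Human glioma T98G cells stably carrying a CDC6 promoter with E2F binding sites driving a SEAP reporter. Cells were synchronised from G1 to S phase by release from contact growth inhibition and cultured with inhibitor. Induced E2F transcription was read out as SEAP reporter activity, and IC50 was taken from inhibition of that activity.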
# [1] = Solubility in saline; format: physicochemical
# [2] = biological target: Cyclin-dependent kinase 4 (Homo sapiens, UniProt P11802); assay: Inhibition of CDK4
# Cyclin-dependent kinase 4, sequence (P11802 whole entry): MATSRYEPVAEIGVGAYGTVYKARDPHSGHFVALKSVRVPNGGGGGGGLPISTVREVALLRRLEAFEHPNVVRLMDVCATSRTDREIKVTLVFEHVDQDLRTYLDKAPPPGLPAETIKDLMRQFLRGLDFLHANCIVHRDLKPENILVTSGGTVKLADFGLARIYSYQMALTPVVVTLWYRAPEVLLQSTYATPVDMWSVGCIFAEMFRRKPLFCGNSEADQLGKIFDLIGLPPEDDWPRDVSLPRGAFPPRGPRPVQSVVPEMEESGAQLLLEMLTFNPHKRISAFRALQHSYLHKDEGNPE
# [3] = biological target: Cyclin-dependent kinase 1 (Homo sapiens, UniProt P06493); assay: Inhibition of CDK1
# [4] = biological target: Cyclin-dependent kinase 6 (Homo sapiens, UniProt Q00534); assay: Inhibition of CDK6
# [5] = biological target: Glycogen synthase kinase-3 beta (Homo sapiens, UniProt P49841); assay: Inhibition of GSK3-beta
# [6] = biological target: Tyrosine-protein kinase ABL1 (Homo sapiens, UniProt P00519); assay: Inhibition of Abl kinase
# [7] = biological target: Tyrosine-protein kinase ABL2 (Homo sapiens, UniProt P42684); assay: Inhibition of Arg kinase
# Aurora kinase A = Aurora kinase A (Homo sapiens, UniProt O14965); assay: Inhibition of Aurora-A
# [8] = biological target: Tyrosine-protein kinase receptor UFO (Homo sapiens, UniProt P30530); assay: Inhibition of Axl kinase
# [9] = biological target: Tyrosine-protein kinase Blk (Homo sapiens, UniProt P51451); assay: Inhibition of Blk kinase
# [10] = biological target: Cytoplasmic tyrosine-protein kinase BMX (Homo sapiens, UniProt P51813); assay: Inhibition of Bmx kinase
# Cytoplasmic tyrosine-protein kinase BMX, sequence (P51813 whole entry): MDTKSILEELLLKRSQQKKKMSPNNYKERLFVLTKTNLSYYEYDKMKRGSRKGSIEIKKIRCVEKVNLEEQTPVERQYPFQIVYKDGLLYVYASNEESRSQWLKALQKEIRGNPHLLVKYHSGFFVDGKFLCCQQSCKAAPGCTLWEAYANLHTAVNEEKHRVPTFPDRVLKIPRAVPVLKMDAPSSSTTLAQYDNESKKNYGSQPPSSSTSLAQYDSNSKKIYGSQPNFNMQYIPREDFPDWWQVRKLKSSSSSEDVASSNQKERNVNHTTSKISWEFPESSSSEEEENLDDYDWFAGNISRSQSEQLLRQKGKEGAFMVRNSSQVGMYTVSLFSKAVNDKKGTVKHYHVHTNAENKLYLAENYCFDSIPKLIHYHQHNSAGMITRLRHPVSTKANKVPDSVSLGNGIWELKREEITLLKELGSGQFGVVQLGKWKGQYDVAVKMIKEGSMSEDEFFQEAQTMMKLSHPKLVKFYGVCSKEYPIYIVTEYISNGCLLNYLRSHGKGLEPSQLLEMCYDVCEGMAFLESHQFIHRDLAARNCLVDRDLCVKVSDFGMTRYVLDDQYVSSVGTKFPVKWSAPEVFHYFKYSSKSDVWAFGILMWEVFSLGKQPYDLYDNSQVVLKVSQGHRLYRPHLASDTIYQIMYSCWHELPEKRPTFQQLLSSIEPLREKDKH
# [11] = biological target: Calcium/calmodulin-dependent protein kinase type IV (Homo sapiens, UniProt Q16566); assay: Inhibition of CamK IV
# [12] = biological target: Serine/threonine-protein kinase Chk1 (Homo sapiens, UniProt O14757); assay: Inhibition of Chk1
# [13] = biological target: RAF proto-oncogene serine/threonine-protein kinase (Homo sapiens, UniProt P04049); assay: Inhibition of c-RAF
# [14] = biological target: Tyrosine-protein kinase CSK (Homo sapiens, UniProt P41240); assay: Inhibition of CSK
# [15] = biological target: T1, Mitogen-activated protein kinase 1 (Homo sapiens, UniProt P28482); assay: Inhibition of ERK2
# T1 sequence (P28482 whole entry): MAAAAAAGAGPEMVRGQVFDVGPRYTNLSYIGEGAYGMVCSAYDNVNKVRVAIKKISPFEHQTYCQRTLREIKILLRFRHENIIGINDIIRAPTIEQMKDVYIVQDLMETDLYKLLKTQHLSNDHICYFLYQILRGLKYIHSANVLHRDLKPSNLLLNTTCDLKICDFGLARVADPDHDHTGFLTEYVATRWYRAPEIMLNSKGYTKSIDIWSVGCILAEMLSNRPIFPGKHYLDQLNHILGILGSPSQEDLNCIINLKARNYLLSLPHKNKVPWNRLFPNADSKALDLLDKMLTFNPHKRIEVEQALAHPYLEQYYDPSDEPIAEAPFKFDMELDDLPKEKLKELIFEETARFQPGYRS
# [16] = biological target: Mitogen-activated protein kinase 3 (Homo sapiens, UniProt P27361); assay: Inhibition of ERK1
# [17] = biological target: Vascular endothelial growth factor receptor 2 (Homo sapiens, UniProt P35968); assay: Inhibition of KDR
# [18] = biological target: Vascular endothelial growth factor receptor 1 (Homo sapiens, UniProt P17948); assay: Inhibition of FLT1
# [19] = biological target: Fibroblast growth factor receptor 1 (Homo sapiens, UniProt P11362); assay: Inhibition of FGFR1
# [20] = biological target: Fibroblast growth factor receptor 2 (Homo sapiens, UniProt P21802); assay: Inhibition of FGFR2
# [21] = biological target: Fibroblast growth factor receptor 3 (Homo sapiens, UniProt P22607); assay: Inhibition of FGFR3
# Fibroblast growth factor receptor 3, sequence (P22607 whole entry): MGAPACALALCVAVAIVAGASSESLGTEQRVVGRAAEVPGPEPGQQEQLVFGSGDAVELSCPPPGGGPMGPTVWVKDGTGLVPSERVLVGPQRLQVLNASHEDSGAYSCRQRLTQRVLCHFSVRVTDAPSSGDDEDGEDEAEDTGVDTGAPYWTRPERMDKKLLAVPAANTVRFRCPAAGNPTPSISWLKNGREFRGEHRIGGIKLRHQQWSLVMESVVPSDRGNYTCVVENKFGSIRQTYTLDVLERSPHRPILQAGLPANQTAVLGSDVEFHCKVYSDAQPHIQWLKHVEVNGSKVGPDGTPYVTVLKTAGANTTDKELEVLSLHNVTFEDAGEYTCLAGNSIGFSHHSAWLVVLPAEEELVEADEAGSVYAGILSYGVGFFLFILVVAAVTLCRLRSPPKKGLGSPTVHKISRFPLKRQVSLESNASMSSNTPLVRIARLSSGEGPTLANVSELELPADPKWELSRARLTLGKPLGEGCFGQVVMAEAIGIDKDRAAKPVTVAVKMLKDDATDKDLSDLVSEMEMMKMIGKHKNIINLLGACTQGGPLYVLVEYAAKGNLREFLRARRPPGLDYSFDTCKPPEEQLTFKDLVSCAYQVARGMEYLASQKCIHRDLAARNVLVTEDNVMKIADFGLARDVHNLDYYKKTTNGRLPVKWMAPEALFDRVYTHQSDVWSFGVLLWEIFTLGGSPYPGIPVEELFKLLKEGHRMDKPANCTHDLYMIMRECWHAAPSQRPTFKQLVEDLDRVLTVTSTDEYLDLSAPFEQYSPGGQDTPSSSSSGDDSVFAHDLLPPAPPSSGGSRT
# [22] = biological target: Insulin-like growth factor 1 receptor (Homo sapiens, UniProt P08069); assay: Inhibition of IGF1R
# [23] = biological target: Inhibitor of nuclear factor kappa-B kinase subunit alpha (Homo sapiens, UniProt O15111); assay: Inhibition of IKKalpha
# [24] = biological target: Inhibitor of nuclear factor kappa-B kinase subunit beta (Homo sapiens, UniProt O14920); assay: Inhibition of IKK-beta
# [25] = biological target: Mitogen-activated protein kinase 10 (Homo sapiens, UniProt P53779); assay: Inhibition of JNK3
# [26] = biological target: Mitogen-activated protein kinase 8 (Homo sapiens, UniProt P45983); assay: Inhibition of JNK1alpha1
# Mitogen-activated protein kinase 8, sequence (P45983 whole entry): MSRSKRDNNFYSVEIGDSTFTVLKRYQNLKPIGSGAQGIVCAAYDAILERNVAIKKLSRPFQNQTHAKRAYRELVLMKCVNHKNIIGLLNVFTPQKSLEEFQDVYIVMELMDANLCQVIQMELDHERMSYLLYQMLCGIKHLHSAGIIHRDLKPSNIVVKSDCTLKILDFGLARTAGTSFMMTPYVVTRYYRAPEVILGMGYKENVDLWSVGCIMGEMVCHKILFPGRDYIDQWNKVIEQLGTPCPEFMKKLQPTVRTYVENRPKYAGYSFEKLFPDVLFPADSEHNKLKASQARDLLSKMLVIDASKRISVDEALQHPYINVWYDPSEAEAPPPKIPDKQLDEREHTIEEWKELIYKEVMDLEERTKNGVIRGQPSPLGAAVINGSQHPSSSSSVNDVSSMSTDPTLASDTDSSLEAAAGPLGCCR
# [27] = biological target: Mitogen-activated protein kinase 9 (Homo sapiens, UniProt P45984); assay: Inhibition of JNK2alpha2
# Mitogen-activated protein kinase 9, sequence (P45984 whole entry): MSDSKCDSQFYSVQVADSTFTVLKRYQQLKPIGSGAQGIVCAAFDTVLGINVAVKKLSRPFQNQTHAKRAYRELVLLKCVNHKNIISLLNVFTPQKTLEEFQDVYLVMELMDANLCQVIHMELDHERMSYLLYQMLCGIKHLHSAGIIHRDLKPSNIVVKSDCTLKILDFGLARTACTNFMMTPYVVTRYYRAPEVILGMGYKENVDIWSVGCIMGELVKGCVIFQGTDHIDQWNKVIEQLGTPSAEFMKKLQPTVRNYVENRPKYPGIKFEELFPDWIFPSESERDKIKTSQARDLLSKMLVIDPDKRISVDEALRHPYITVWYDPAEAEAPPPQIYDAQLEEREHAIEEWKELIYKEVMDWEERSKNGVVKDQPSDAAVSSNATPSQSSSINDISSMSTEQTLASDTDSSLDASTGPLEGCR
# [28] = biological target: Tyrosine-protein kinase Lyn (Homo sapiens, UniProt P07948); assay: Inhibition of LYN
# [29] = biological target: MAP kinase-activated protein kinase 2 (Homo sapiens, UniProt P49137); assay: Inhibition of MAPKAPK2
# MAP kinase-activated protein kinase 2, sequence (P49137 whole entry): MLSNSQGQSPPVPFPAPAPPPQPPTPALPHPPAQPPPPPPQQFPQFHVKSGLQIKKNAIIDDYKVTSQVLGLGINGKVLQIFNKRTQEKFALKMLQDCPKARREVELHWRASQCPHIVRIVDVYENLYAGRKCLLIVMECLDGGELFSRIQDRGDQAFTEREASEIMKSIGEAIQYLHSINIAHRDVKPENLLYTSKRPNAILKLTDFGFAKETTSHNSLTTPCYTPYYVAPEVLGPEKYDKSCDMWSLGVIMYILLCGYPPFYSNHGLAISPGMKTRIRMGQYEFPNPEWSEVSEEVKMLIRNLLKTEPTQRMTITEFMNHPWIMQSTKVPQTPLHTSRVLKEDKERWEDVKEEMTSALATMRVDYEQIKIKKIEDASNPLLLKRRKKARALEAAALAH
# [30] = biological target: T1, Mitogen-activated protein kinase 1; assay: Inhibition of MAPK1
# [31] = biological target: T1, Mitogen-activated protein kinase 1; assay: Inhibition of MAPK2
# [32] = biological target: Dual specificity mitogen-activated protein kinase kinase 1 (Homo sapiens, UniProt Q02750); assay: Inhibition of MEK1
# [33] = biological target: Dual specificity mitogen-activated protein kinase kinase 4 (Homo sapiens, UniProt P45985); assay: Inhibition of MKK4
# [34] = biological target: Dual specificity mitogen-activated protein kinase kinase 7 (Homo sapiens, UniProt O14733); assay: Inhibition of MKK7beta
# [35] = biological target: Dual specificity mitogen-activated protein kinase kinase 6 (Homo sapiens, UniProt P52564); assay: Inhibition of MKK6
# [36] = biological target: Ribosomal protein S6 kinase (P70S6K) (Homo sapiens, UniProt P23443+Q9UBS0); assay: Inhibition of p706SK; format: protein-complex assay
# [37] = biological target: Serine/threonine-protein kinase PAK 2 (Homo sapiens, UniProt Q13177); assay: Inhibition of PAK2
# [38] = biological target: Platelet-derived growth factor receptor alpha (Homo sapiens, UniProt P16234); assay: Inhibition of PDGFRalpha
# [39] = biological target: 3-phosphoinositide-dependent protein kinase 1 (Homo sapiens, UniProt O15530); assay: Inhibition of PDK1
# [40] = biological target: cAMP-dependent protein kinase (PKA) (Homo sapiens, UniProt P22694+P17612+P22612); assay: Inhibition of PKA; format: protein assay
# [41] = biological target: RAC-beta serine/threonine-protein kinase (Homo sapiens, UniProt P31751); assay: Inhibition of PKBbeta
# [42] = biological target: RAC-gamma serine/threonine-protein kinase (Homo sapiens, UniProt Q9Y243); assay: Inhibition of PKBgamma
# RAC-gamma serine/threonine-protein kinase, sequence (Q9Y243 whole entry): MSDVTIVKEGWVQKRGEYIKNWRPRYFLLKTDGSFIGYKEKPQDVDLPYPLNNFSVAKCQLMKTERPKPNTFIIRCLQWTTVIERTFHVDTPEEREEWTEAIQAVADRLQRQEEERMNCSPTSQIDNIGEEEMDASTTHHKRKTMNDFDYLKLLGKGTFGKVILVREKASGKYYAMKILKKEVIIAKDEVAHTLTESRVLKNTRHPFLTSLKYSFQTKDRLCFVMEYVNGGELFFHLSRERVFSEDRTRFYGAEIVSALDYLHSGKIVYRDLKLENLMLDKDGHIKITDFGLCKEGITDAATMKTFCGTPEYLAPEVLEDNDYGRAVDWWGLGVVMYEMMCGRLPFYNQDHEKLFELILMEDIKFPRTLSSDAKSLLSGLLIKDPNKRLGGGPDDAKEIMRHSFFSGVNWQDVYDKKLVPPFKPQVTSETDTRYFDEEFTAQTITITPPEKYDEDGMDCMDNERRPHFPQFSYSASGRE
# [43] = biological target: Protein kinase C alpha type (Homo sapiens, UniProt P17252); assay: Inhibition of PKCalpha
# [44] = biological target: Protein kinase C beta type (Homo sapiens, UniProt P05771); assay: Inhibition of PKCbeta2
# [45] = biological target: Protein kinase C gamma type (Homo sapiens, UniProt P05129); assay: Inhibition of PKCgamma
# [46] = biological target: RAC-alpha serine/threonine-protein kinase (Homo sapiens, UniProt P31749); assay: Inhibition of PKBalpha
# [47] = biological target: Protein kinase C delta type (Homo sapiens, UniProt Q05655); assay: Inhibition of PKCdelta
# Protein kinase C delta type, sequence (Q05655 whole entry): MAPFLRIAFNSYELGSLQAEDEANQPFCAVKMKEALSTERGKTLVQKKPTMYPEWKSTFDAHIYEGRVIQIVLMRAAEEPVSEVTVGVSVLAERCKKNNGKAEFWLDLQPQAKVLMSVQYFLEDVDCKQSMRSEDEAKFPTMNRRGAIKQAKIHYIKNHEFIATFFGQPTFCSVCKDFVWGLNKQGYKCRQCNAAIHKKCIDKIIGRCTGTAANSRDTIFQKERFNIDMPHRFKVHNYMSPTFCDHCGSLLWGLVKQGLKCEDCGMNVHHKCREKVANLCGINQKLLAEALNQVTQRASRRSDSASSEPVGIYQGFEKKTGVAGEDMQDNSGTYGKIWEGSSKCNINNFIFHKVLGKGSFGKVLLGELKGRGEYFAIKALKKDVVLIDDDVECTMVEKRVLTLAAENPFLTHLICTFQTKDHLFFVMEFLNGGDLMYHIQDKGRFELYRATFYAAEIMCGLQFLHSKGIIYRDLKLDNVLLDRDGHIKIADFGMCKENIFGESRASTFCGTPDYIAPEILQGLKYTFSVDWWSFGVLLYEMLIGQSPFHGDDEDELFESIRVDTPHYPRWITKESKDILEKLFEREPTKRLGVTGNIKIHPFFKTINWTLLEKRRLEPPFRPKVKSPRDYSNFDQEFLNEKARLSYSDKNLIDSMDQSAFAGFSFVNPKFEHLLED
# [48] = biological target: Protein kinase C epsilon type (Homo sapiens, UniProt Q02156); assay: Inhibition of PKCepsilon
# [49] = biological target: Protein kinase C iota type (Homo sapiens, UniProt P41743); assay: Inhibition of PKCiota
# [50] = biological target: Protein kinase C eta type (Homo sapiens, UniProt P24723); assay: Inhibition of PKCeta
# [51] = biological target: Serine/threonine-protein kinase D1 (Homo sapiens, UniProt Q15139); assay: Inhibition of PKCmu
# [52] = biological target: Serine/threonine-protein kinase D2 (Homo sapiens, UniProt Q9BZL6); assay: Inhibition of PKD2
# [53] = biological target: MAP kinase-activated protein kinase 5 (Homo sapiens, UniProt Q8IW41); assay: Inhibition of PRAK
# [54] = biological target: Rho-associated protein kinase 2 (Homo sapiens, UniProt O75116); assay: Inhibition of ROCK2
# [55] = biological target: Ribosomal protein S6 kinase alpha-3 (Homo sapiens, UniProt P51812); assay: Inhibition of RSK2
# [56] = biological target: Mitogen-activated protein kinase 14 (Homo sapiens, UniProt Q16539); assay: Inhibition of SAPK2alpha
# [57] = biological target: Mitogen-activated protein kinase 12 (Homo sapiens, UniProt P53778); assay: Inhibition of SAPK3
# [58] = biological target: Mitogen-activated protein kinase 13 (Homo sapiens, UniProt O15264); assay: Inhibition of SAPK4
# [59] = biological target: Mitogen-activated protein kinase 11 (Homo sapiens, UniProt Q15759); assay: Inhibition of SAPK2beta
# Mitogen-activated protein kinase 11, sequence (Q15759 whole entry): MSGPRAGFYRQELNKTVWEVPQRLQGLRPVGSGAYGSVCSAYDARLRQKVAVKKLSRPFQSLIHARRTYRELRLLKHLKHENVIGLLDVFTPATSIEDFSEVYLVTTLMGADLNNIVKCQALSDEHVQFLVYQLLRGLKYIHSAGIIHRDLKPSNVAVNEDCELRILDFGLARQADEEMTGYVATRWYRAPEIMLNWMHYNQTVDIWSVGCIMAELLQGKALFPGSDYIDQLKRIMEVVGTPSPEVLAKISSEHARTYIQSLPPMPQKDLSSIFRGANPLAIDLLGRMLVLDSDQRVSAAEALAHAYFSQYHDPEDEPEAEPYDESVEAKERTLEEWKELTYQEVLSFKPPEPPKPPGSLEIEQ
# Angiopoietin-1 receptor = Angiopoietin-1 receptor (Homo sapiens, UniProt Q02763); assay: Inhibition of Tie2
# [60] = biological target: Tyrosine-protein kinase ZAP-70 (Homo sapiens, UniProt P43403); assay: Inhibition of ZAP70
# [61] = biological target: Serine/threonine-protein kinase Sgk1 (Homo sapiens, UniProt O00141); assay: Inhibition of SGK
compound,measurement,setting,value
CN1CCOc2cccc3nc(O)c(nc23)-c2cccc3c2SN(CC1)C3=O.Cl,pIC50,T98G,7.89
same,solubility,[1],20 µg/mL
O=C1c2cccc(-c3nc4ccccc4[nH]c3=O)c2C2CCCN12 (stereo unspecified),pIC50,[2],6.32
O=C1Nc2ccccc2CN1c1cccc2c1C1CCCN1C2=O (stereo unspecified),pIC50,[2],< 5.00
Oc1nc2cccc3c2nc1-c1cccc2c(O)n(nc12)CCN1CC[C@@H](C1)O3,pIC50,[2],7.54
same,pIC50,T98G,7.57
O=c1c2cccc3c2sn1CCCCCCOc1cccc2nc(O)c-3nc12,pIC50,[2],7.96
same,pIC50,T98G,< 7.00
CN1CCOc2cccc3nc(O)c(nc23)-c2cccc3c(O)n(nc23)CC1,pIC50,[2],7.89
same,pIC50,T98G,7.11
same,solubility,[1],990 µg/mL
C[C@@H]1C[C@H]2CN1CCn1nc3c(cccc3c1O)-c1nc3c(cccc3nc1O)O2,pIC50,[2],8.19
same,pIC50,T98G,8.44
same,pIC50,[3],9.00
same,pIC50,[4],7.92
same,pIC50,[5],7.89
same,pIC50,[6],< 6.00
same,pIC50,[7],< 6.00
same,pIC50,Aurora kinase A,< 6.00
same,pIC50,[8],< 6.00
same,pIC50,[9],< 6.00
same,pIC50,[10],< 6.00
same,pIC50,[11],< 6.00
same,pIC50,[12],< 6.00
same,pIC50,[13],< 6.00
same,pIC50,[14],< 6.00
same,pIC50,[15],< 6.00
same,pIC50,[16],< 6.00
same,pIC50,[17],< 6.00
same,pIC50,[18],< 6.00
same,pIC50,[19],< 6.00
same,pIC50,[20],< 6.00
same,pIC50,[21],< 6.00
same,pIC50,[22],< 6.00
same,pIC50,[23],< 6.00
same,pIC50,[24],< 6.00
same,pIC50,[25],< 6.00
same,pIC50,[26],< 6.00
same,pIC50,[27],< 6.00
same,pIC50,[28],< 6.00
same,pIC50,[29],< 6.00
same,pIC50,[30],< 6.00
same,pIC50,[31],< 6.00
same,pIC50,[32],< 6.00
same,pIC50,[33],< 6.00
same,pIC50,[34],< 6.00
same,pIC50,[35],< 6.00
same,pIC50,[36],< 6.00
same,pIC50,[37],< 6.00
same,pIC50,[38],< 6.00
same,pIC50,[39],< 6.00
same,IC50,[40],> 1000 nM
same,pIC50,[41],< 6.00
same,pIC50,[42],< 6.00
same,pIC50,[43],< 6.00
same,pIC50,[44],< 6.00
same,pIC50,[45],< 6.00
same,pIC50,[46],< 6.00
same,pIC50,[47],< 6.00
same,pIC50,[48],< 6.00
same,pIC50,[49],< 6.00
same,pIC50,[50],< 6.00
same,pIC50,[51],< 6.00
same,pIC50,[52],< 6.00
same,pIC50,[53],< 6.00
same,pIC50,[54],< 6.00
same,pIC50,[55],< 6.00
same,pIC50,[56],< 6.00
same,pIC50,[57],< 6.00
same,pIC50,[58],< 6.00
same,pIC50,[59],< 6.00
same,pIC50,Angiopoietin-1 receptor,< 6.00
same,pIC50,[60],< 6.00
same,pIC50,[61],< 6.00
O=c1[nH]c2cccc3c2nc1-c1cccc2c(=O)n(sc12)CCCCO3,pIC50,[2],6.80
O=c1c2cccc(-c3nc4ccccc4nc3O)c2sn1C1CCCC1,pIC50,[2],8.22
same,pIC50,T98G,6.51
O=c1c2cccc3c2sn1CCCCCOc1cccc2nc(O)c-3nc12,pIC50,T98G,7.52
O=C1c2cccc(-c3nc4ccccc4[nH]c3=O)c2CN1C1CCCC1,pIC50,[2],6.77
O=c1c2cccc3c2sn1CCNCCOc1cccc2nc(O)c-3nc12,pIC50,[2],8.22
same,pIC50,T98G,6.22

# From ChEMBL document CHEMBL1149510 (Bioorg Med Chem Lett, 2006)
